Data as given in ChEMBL document CHEMBL1144338, “N-Acyl arylsulfonamides as novel, reversible inhibitors of human steroid sulfatase” (Bioorg Med Chem Lett, 2005).

Tests used:
Steryl-sulfatase [1] = molecular target: T1, Steryl-sulfatase (Homo sapiens, UniProt P08842); assay: Inhibitory concentration against human steroid sulfatase
T1 sequence (P08842 whole entry): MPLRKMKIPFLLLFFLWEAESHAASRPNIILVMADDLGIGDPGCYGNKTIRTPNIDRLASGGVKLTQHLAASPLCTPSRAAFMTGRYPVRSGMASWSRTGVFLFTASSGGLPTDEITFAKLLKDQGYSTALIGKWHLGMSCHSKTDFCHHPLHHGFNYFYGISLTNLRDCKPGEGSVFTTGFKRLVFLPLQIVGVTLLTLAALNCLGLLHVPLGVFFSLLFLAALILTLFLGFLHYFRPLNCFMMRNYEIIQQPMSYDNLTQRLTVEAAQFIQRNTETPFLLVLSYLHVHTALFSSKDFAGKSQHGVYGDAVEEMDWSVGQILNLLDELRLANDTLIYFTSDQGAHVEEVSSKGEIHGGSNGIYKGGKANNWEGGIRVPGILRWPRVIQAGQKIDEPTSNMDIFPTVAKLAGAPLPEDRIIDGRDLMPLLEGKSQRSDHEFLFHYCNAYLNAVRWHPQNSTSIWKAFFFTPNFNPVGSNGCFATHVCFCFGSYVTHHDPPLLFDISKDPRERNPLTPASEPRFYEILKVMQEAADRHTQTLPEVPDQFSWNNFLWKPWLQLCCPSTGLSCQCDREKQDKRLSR
Method in brief: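 Human STS purified to homogeneity from recombinant CHO cells; fluorimetric assay following cleavage of 4-methylumbelliferyl sulfate (fixed at 0.75 mM) at 37 °C, 1 h incubations with or without inhibitor. Initial velocity taken from the linear phase as fluorescence units per min; IC50 derived by a previously described method.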

Steryl-sulfatase [2] = molecular target: T1, Steryl-sulfatase; assay: Inhibitory concentration against human steroid sulfatase expressed in CHO cells; assay type: cell-based
Method in brief: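 Intact recombinant CHO cells overexpressing STS, live-cell variant for reversible inhibitors; 4-methylumbelliferyl sulfate substrate at 0.5 mM, 4 h incubation with inhibitor; fluorimetric read-out of substrate cleavage, IC50 determined.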

Steryl-sulfatase [3] = molecular target: T1, Steryl-sulfatase; assay: Inhibitory constant against human Steroid sulfatase
Method in brief: (§1)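 Purified human STS (from recombinant CHO cells) at 37 °C; 4-methylumbelliferyl sulfate cleavage monitored fluorimetrically, substrate varied 0.05–2 mM at several inhibitor concentrations. Initial velocities from the linear phase (fluorescence units per min); Ki calculated from Hanes plots ([S]/v versus [S]).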

Steryl-sulfatase [4] = molecular target: T1, Steryl-sulfatase; assay: Inhibitory constant against human steroid sulfatase; method in brief: as §1

SMILES | IC50 (Steryl-sulfatase [1]) [nM] | IC50 (Steryl-sulfatase [2]) [nM] | Ki (Steryl-sulfatase [3]) [nM] | Ki (Steryl-sulfatase [4]) [nM]
O=C(Cc1ccccc1)O[C@H]1C[C@H]2CC[C@@H](C1)N2C(=O)NS(=O)(=O)c1ccc(Cl)cc1 | 910 | 6270 | – | –
CC(C)(C)OC(=O)N1CCC(C(=O)NS(=O)(=O)c2cc(Cl)cc(Cl)c2)CC1 | – | 1260 | – | –
CC(C)(C)OC(=O)N1CCC(C(=O)NS(=O)(=O)c2c(Cl)sc(Cl)c2Br)CC1 | 26 | 270 | 12 | –
CC(C)(C)OC(=O)N1CCC(C(=O)NS(=O)(=O)c2ccc(Cl)cc2)CC1 | 8600 | 9800 | – | 16100
CC(C)(C)OC(=O)N1CCC(C(=O)NS(=O)(=O)c2cc(C(F)(F)F)cc(C(F)(F)F)c2)CC1 | 210 | 780 | – | 220
CC(C)(C)OC(=O)N1CCC(C(=O)NS(=O)(=O)c2c(Cl)cccc2Cl)CC1 | – | 9900 | – | –
CC(C)(C)OC(=O)N1CCN(C(=O)NS(=O)(=O)c2ccc(Cl)cc2)CC1 | 3600 | 12000 | – | 14500
